Assay results published in ChEMBL document CHEMBL2406930, “Synthesis and electrochemical and biological studies of novel coumarin-chalcone hybrid compounds” (J Med Chem, 2013).
Activity calls are given as the source filed them. The calls are words filed in the database; no cut-off is given here.

How the values were obtained:
[1] = Antioxidant activity assessed as hydroxyl radical scavenging activity at 4 mM after 5 mins by ESR spectroscopy analysis
[2] = Cytotoxicity against BAEC assessed as cell viability at 10 uM after 24 hrs by MTT assay; parameters: species or system Bos taurus; conditions: cattle, BAEC cells; read-out: Activity
Outline: (§1)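 BAEC seeded at 10^4–10^5 cells/mL were grown to 60–70% confluency and exposed to compound (10–50 µM) for 24 h. Medium was then replaced and MTT added for 2 h at 37 °C. Formazan was dissolved in DMSO and read at 570 nm. Viability was taken relative to solvent-only wells, n = 3, mean ± SEM.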

[3] = tested on: BAEC; test: (§2) Cytoprotective activity against H2O2-induced toxicity in BAEC assessed as cell viability at 10 uM after 24 hrs by MTT assay; assay type: functional; conditions: Bos taurus
Outline: (§3)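 Bovine aortic endothelial cells (BAEC) in DMEM with 10% FBS, endothelial growth supplement and no antibiotics were grown to 60–70% confluency. They were pretreated 24 h with compound at 10 or 20 µM, then washed twice with PBS. Insult was 1 mM H2O2 for 2 h, or 500 µM SIN-1 (peroxynitrite source) for 4 h. Viability was read by MTT reduction, formazan in DMSO, A570.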

[4] = Antioxidant activity assessed as trolox equivalents of peroxyl radical scavenging activity at 0.7 to 7 uM preincubated for 15 mins by ORAC assay relative to control; assay type: functional; conditions: 0.5 to 7 uM; in the assay text read “0.5 to 7 uM” for “0.7 to 7 uM”
Outline: (§4)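 Peroxyl radical scavenging by ORAC-FL in 75 mM sodium phosphate buffer (pH 7.4) at 37 °C. Fluorescein was 70 nM final. Compounds in methanol were tested at 0.3–2 µM for monohydroxy and 0.5–7 µM for dihydroxy derivatives, preincubated 15 min, then AAPH was added (18 mM final). Fluorescence (ex 485, em 528 nm) was read each minute for 120 min. Net AUC minus methanol blank was referenced to Trolox (0.5–2.5 µM).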

[5] = Cytotoxicity against BAEC assessed as cell viability at 20 uM after 24 hrs by MTT assay; parameters: species or system Bos taurus; conditions: cattle, BAEC cells; read-out: Activity
Outline: as §1

[6] = Cytotoxicity against BAEC assessed as cell viability at 50 uM after 24 hrs by MTT assay; parameters: species or system Bos taurus; conditions: cattle, BAEC cells; read-out: Activity
Outline: as §1

[7] = tested on: BAEC; test: (§5) Cytoprotective activity against peroxynitrite-induced toxicity in BAEC assessed as cell viability at 20 uM after 24 hrs by MTT assay; assay type: functional; conditions: Bos taurus
Outline: as §3

[8] = Antioxidant activity assessed as trolox equivalents of peroxyl radical scavenging activity at 0.3 to 2 uM preincubated for 15 mins by ORAC assay relative to control; assay type: functional
Outline: as §4

[9] = as §5; assay type: functional; conditions: Bos taurus, read-out: Activity
Outline: as §3

[10] = as §2; assay type: functional; conditions: Bos taurus, read-out: Activity
Outline: as §3

[11] = Antioxidant activity assessed as peroxyl radical scavenging activity by ORAC assay relative to trolox; assay type: functional
Outline: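 Fluorescein-based ORAC in 75 mM sodium phosphate buffer pH 7.4 with FL 70 nM (final). Compounds in methanol at 0.3–2 µM (monohydroxy) or 0.5–7 µM (dihydroxy) preincubated 15 min at 37 °C, then AAPH 18 mM (final) added. Fluorescence (ex 485, em 528 nm) read every 1 min for 120 min. Net AUC minus methanol blank, expressed against Trolox calibration (0.5–2.5 µM).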

Row | Compound | Activity [1] | viability at 24 h, 10 µM [2] | Activity [3] | Ratio [4] | viability at 24 h, 20 µM [5] | viability at 24 h, 50 µM [6] | Activity [7] | Ratio [8] | viability at 20 µM [9] | viability at 10 µM [10] | Ratio [11]
1 | O=C(c1ccc(O)c(O)c1)c1cc2cc(Br)ccc2oc1=O | 100% | 102% | inactive | 13 | 100% | 92% | inactive |  |  |  | 
2 | O=C(c1ccc(O)cc1)c1cc2ccccc2oc1=O | 26% | 76% |  |  | 60% | 44% |  | 9.2 |  |  | 
3 | O=C(c1ccccc1)c1cc2cc(Br)cc(O)c2oc1=O | 65% | 96% |  |  | 101% | 93% |  | 8.3 | 90% |  | 
4 | O=C(c1ccc(O)c(O)c1)c1cc2cccc(O)c2oc1=O | 75% | 49% |  |  | 68% | 63% |  | 8.1 |  |  | 
5 | Cc1c(C)c2c(c(C)c1O)CCC(C)(C(=O)O)O2 (stereo not drawn) | 31% |  |  |  |  |  |  | 1 |  |  | 
6 | O=C(c1ccc(O)cc1)c1cc2cc(Br)ccc2oc1=O | 28% | 95% |  |  | 93% | 104% |  | 9.5 | 90% |  | 
7 | O=C(c1ccccc1)c1cc2cc(O)ccc2oc1=O | 39% | 88% |  |  | 95% | 86% | inactive | 11.5 |  | 40% | 
8 | O=C(c1ccc(O)c(O)c1)c1cc2cc(Br)cc(O)c2oc1=O | 100% | 64% |  |  | 23% | 71% |  | 8.8 |  |  | 
9 | Oc1cc(O)c2c(c1)OC(c1ccc(O)c(O)c1)C(O)C2 (stereo not drawn) |  |  |  |  |  |  |  |  |  |  | 6.8
10 | O=C(c1ccc(O)cc1)c1cc2cc(O)ccc2oc1=O | 58% | 68% |  |  | 94% | 93% |  | 14.1 | 90% |  | 
11 | Cc1cccc2cc(C(=O)c3ccc(O)cc3)c(=O)oc12 | 45% | 87% |  |  | 82% | 101% |  | 10.9 | 90% | 40% | 
12 | O=c1c(O)c(-c2ccc(O)c(O)c2)oc2cc(O)cc(O)c12 |  |  |  |  |  |  |  |  |  |  | 7.3
